In paper PMC3979326 (Science signaling, 2012):
Square brackets hold non-standard residues; d marks the D form. Ends that are not written are not given here. pY = N[C@@H](Cc1ccc(OP(=O)(O)O)cc1)C(=O)O

Experiments:
[1] = tested on: EGF-dependent activation of Akt (RTK-mediated activation of PI3Kβ); assay: EGF-dependent Akt activation; type: cell-based; conditions: intact cells, cell line not named; fig. S7B
[2] = tested on: Gβγ-mediated activation of Akt via PI3Kβ; assay: Gβγ-mediated Akt activation; type: cell-based; conditions: for effect on Gβγ-mediated increase in Akt phosphorylation at Thr308: 30 μM peptide, Fig. 5A, fig. S7A; for effect on Gβγ-dependent activation of Akt (need for cell entry): fig. S7C, labeled versus unlabeled peptide
In short: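 HEK 293 cells were grown in DMEM with 10% FBS and transfected with human p85α, myc-p110β, myc-Akt, with or without FLAG-Gβ1 and HA-Gγ2. After overnight serum starvation, cells received myristoylated peptide (30 µM final, from DMSO stock) or TGX-221 (50 nM) for 30 min before lysis. Anti-myc immunoprecipitates were blotted for Akt and pT308-Akt, and the pAkt:total Akt ratio was quantified.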

[3] = tested on: PC3 cells (PTEN-null prostate cancer); assay: MTT proliferation, PC3 cells; type: cell-based; conditions: 30 μM peptides, 200 nM TGX221, means ± SEM of three experiments, Fig. 6A
[4] = tested on: p110β–Gβ-p85α-icSH2–Gγ-C68S fusion heterotrimer; assay: Lipid kinase activity, fusion heterotrimer; type: biochemical, human; conditions: fig. S3A
loop-swap mutant PI3Kβ = assay: Lipid kinase activity, loop-swap mutant PI3Kβ; type: biochemical, human; conditions: pY (substrate stock 900 nM); compared with wild-type; Fig. 1F, S4A, S4B
In short: (§1)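 Recombinant PI3Kβ from baculovirus-infected insect cells was assayed on lipid vesicles at 1 mg/ml final (5% PIP2, 20% PS, 45% PE, 15% DOPC, 10% cholesterol, 5% sphingomyelin, by weight). Threefold enzyme stocks were 75 nM in Hepes pH 7.5, MgCl2, EDTA. Threefold substrate stocks carried 900 nM RTK-pY and/or 1.5 µM Gβ1γ2. The read-out was 32P-PIP3 captured on nitrocellulose, washed in 1 M NaCl/1% phosphoric acid.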

532KK-DD mutant PI3Kβ = assay: Lipid kinase activity, 532KK-DD mutant PI3Kβ; type: biochemical, human; conditions: pY (substrate stock 900 nM); compared with wild-type; Fig. 1F, S4A, S4B
In short: as §1

p110β = conditions: ref [7]; cited from earlier work
[5] = tested on: p110β with p85-i or p85-ic; assay: Activity of p110β with p85 truncation constructs; type: biochemical; conditions: p85-i (iSH2 only) or p85-ic (iSH2-cSH2); fig. S9
wild-type PI3Kβ = assay: Lipid kinase activity, wild-type PI3Kβ from insect cells; type: biochemical, human; conditions: no pY; Fig. 1F
In short: as §1

[6] = tested on: 532KK-DD mutant PI3Kβ in HEK 293E cells; assay: Gβγ-mediated Akt activation, 532KK-DD mutant PI3Kβ; type: cell-based, human; conditions: myc-Akt, Western blot, Fig. 2A
In short: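 HEK 293E cells were transfected with human p85α, mutant myc-p110β and myc-Akt, with or without FLAG-Gβ1 and HA-Gγ2, then serum-starved overnight. After anti-myc immunoprecipitation, pT308-Akt and total Akt were blotted and quantified by densitometry or infrared imaging. The pAkt:total Akt ratio is expressed as percent of basal.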

[7] = tested on: NIH3T3 cells transfected with p110β and p85α; assay: Focus formation assay, PI3Kβ-transfected NIH3T3 cells; type: cell-based; conditions: 30 μM peptide; two weeks; crystal violet; Fig. 5D
In short: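 NIH 3T3 cells were plated at 2×10^5 cells/well and transfected with myc-p110β and p85α plasmids. Cells were grown two weeks with medium changed every two days, with myristoylated peptide at 30 µM in the medium throughout. Cells were then fixed and stained with crystal violet, and foci were counted per well.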

p110β–Rab5 binding = assay: Rab5 pulldown assay; conditions: GST-Rab5 pulldown; fig. S8, E and F
In short: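 HEK 293T cells were transfected with wild-type or mutant myc-p110β plus p85α. Lysates were incubated with GTPγS-Rab5 or GST beads, washed, and bound proteins blotted.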

[8] = tested on: LPA-stimulated Akt phosphorylation in NIH3T3 cells; assay: LPA-stimulated Akt activation; type: cell-based; conditions: 30 μM peptide, 10 nM LPA for 5 min, Western blot, Fig. 5B
[9] = tested on: NIH3T3 cells expressing p110β and p85α; assay: Boyden chamber migration, PI3Kβ-expressing NIH3T3 cells; type: cell-based
PLC-β = assay: Gβγ-mediated PLC-β activation in cells; type: cell-based; conditions: COS-7 cells, 30 μM, 30 min before LiCl; [3H]inositol phosphates; fig. S8C
In short: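 COS-7 cells were transiently transfected with or without Gβγ plasmids. Reactions were stopped with ice-cold 50 mM formic acid and neutralised with 150 mM NH4OH after lysis. [3H]inositol phosphates were isolated on Dowex columns and quantified.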

[10] = tested on: NIH3T3 cells transfected with 12V-Ras; assay: Soft agar colony formation, oncogenic Ras; type: cell-based; conditions: Fig. 5E
In short: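 Transfected NIH 3T3 cells were grown in DMEM with 10% calf serum. Two days after transfection, 2,500 cells/well were plated in 0.3% top agar over 0.6% bottom agar. Myristoylated peptide was present at 30 µM in both gels and the medium. Colonies were counted 3 weeks later.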

[11] = tested on: NIH3T3 cells transfected with p110β and p85α (PI3Kβ-dependent transformation); assay: Soft agar colony formation, PI3Kβ-transfected NIH3T3 cells; type: cell-based
PC3 cells = assay: Boyden chamber chemotaxis, PC3 cells; type: cell-based; conditions: 10% FBS, 20 μM (Fig. 6C legend), three experiments
In short: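 PC-3 cells (5×10^4) were seeded on inserts with 8.0 µm pores. The upper chamber held serum-free medium with DMSO or myristoylated test peptide. The lower chamber held medium with 10% FBS plus DMSO or peptide.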

p101–p110γ dimer = assay: Gβγ-dependent activation of class IB PI3K; conditions: fig. S8A
p110β protein = assay: Abundance of p110β protein in cells; type: cell-based; conditions: Fig. 5, C and D
adenylyl cyclase 2 = assay: Adenylyl cyclase assay, synergistic activation by Gβγ and Gαs; type: biochemical; conditions: 30 μM; 20 nM each Gαs and Gβγ; Sf9 membranes; 10 min at 30°C; fig. S8B
[12] = tested on: PC3 cells co-cultured with macrophages; assay: Collagen invasion assay, macrophage-dependent PC3 invasion; type: cell-based; conditions: collagen I gel, 24 hours, confocal microscopy; two experiments; Fig. 6D
In short: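 BAC-1.2F5 macrophages and PC-3 cells were vitally labelled with red and green CellTracker dyes and co-cultured at 2.5:1. After attachment, cells were overlaid with collagen I gel and incubated 24 h with or without test peptide. Invasion into the 3D gel was quantified by laser scanning confocal detection of dye fluorescence.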

[13] = tested on: NIH3T3 cells transfected with plasmid encoding PI3Kβ; assay: Proliferation of PI3Kβ-transfected NIH3T3 cells; type: cell-based; conditions: fig. S7D
PLCβ3 = assay: In vitro Gβγ-mediated activation of PLCβ; type: biochemical; conditions: PLCβ3 1 nM, 10 min at 30°C, [3H]PIP2; fig. S8D
In short: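 Reactions used recombinant PLCβ3 with a range of peptide concentrations, with or without 200 nM Gαq and with or without Gβγ. Buffer was 20 mM Hepes pH 7.2, 70 mM KCl, 3 mM EGTA, 10 mM NaF, 20 µM AlCl3, 5 mM MgCl2. Substrate was 33 µM PIP2/333 µM PE with [3H]PIP2, free Ca2+ 200 nM. Reactions were stopped with 10% TCA plus BSA, and supernatant counted by scintillation.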

p101–p110γ dimer (PI3Kγ) = assay: Lipid kinase activity, immunopurified p101–p110γ, Gβγ-stimulated; type: biochemical; conditions: 1 μM p110β-peptide or QEHA, 10 μM SIGK; 200 nM Gβγ; lipid kinase assay
In short: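 Peptides were prepared in 20 mM Tris-HCl pH 7.4, 10 mM NaCl: test peptide 1 µM, scrambled 1 µM, SIGK 10 µM, QEHA 1 µM. Each was preincubated with 200 nM recombinant lipidated Gβγ for 30 min on ice, then with lipid vesicles 10 min on ice. Immunopurified PI3Kγ was added for 10 min before the kinase assay. Data are means ± SEM of triplicates, representative of two to three experiments.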

Cc1cc(C(C)Nc2ccccc2)c2nc(N3CCOCC3)cc(=O)n2c1 (stereo not drawn) [TGX221, reference compound]
effect on EGF-dependent activation of Akt [1]: substantial inhibitory effect | effect on Gβγ-dependent Akt activation (TGX-221) ([2]; HEK 293E cells with p110β, p85α, myc-Akt, Gβ1γ2, TGX-221 50 nM, 30 min, fig. S5A): specifically inhibited | effect on PC3 cell proliferation [3]: unaffected

ESDGG[pY]MDMSKDESID[pY]VPMLDMKGDIKYADIE
stimulation of fusion heterotrimer [4]: could be stimulated | activation of mutant PI3Kβ by pY (loop-swap) (loop-swap mutant PI3Kβ): activated to a similar extent | activation of mutant PI3Kβ by pY (532KK-DD) (532KK-DD mutant PI3Kβ): activated to a similar extent

Gβγ: Recombinant human Gβ1, N-terminally hexahistidine-tagged bovine wild-type Gγ2
stimulation of p110β in the absence of p85 (p110β): stimulates p110β | stimulation of p110β associated with p85-i or p85-ic [5]: stimulates p110β | stimulation of fusion heterotrimer [4]: could be stimulated | PI3Kβ activation by Gβγ in the absence of pY (wild-type PI3Kβ): activated PI3Kβ in the absence of pY | pT308-Akt in presence of exogenous Gβγ, wild-type PI3Kβ ([2]; HEK 293E cells, wild-type PI3Kβ, myc-Akt, Western blot, Fig. 2A): marked increase | Akt activation in presence of exogenous Gβγ, 532KK-DD mutant [6]: complete loss of Akt activation

KAAEIASSDSANVSSRGGKKFLPV [myristoylated p110β-peptide]
effect on EGF-dependent activation of Akt [1]: no effect | effect on PI3Kβ-dependent transformation, focus formation [7]: inhibited | effect on binding of p110β to Rab5 (p110β–Rab5 binding): no effect | effect on LPA-stimulated increase in Akt phosphorylation at Thr308 [8]: completely inhibited | effect on enhanced migration of PI3Kβ-transfected NIH3T3 cells ([9]; Boyden chamber towards 10% FBS, 24 hours, 30 μM, Fig. 5F): blocked the enhanced migration | effect on Gβγ-mediated activation of PLC-β in cells (PLC-β): no effect | effect on cellular transformation by oncogenic Ras [10]: no effect | effect on PI3Kβ-dependent transformation, soft agar colony formation ([11]; 30 μM peptide in gels and media, colonies counted after 3 weeks, Fig. 5C): inhibited | effect on chemotaxis of PC3 cells toward serum (PC3 cells): inhibited the chemotaxis | effect on Gβγ-dependent activation of class IB PI3K (p101–p110γ) (p101–p110γ dimer): no effect | effect on abundance of p110β protein (p110β protein): did not reduce the abundance of p110β protein | effect on Gβγ-mediated increase in Akt phosphorylation at Thr308 ([2]; 30 min, Western blot): completely inhibited | effect on Gβγ-dependent activation of Akt (need for cell entry) ([2]; listed as myristoylated): inhibited Gβγ-dependent activation of Akt | effect on PC3 cell proliferation [3]: proliferation was inhibited | effect on synergistic activation of adenylyl cyclase by Gβγ and Gαs (adenylyl cyclase 2): no effect | effect on macrophage-dependent PC3 cell invasion [12]: blocked | effect on proliferation of PI3Kβ-transfected NIH3T3 cells [13]: neither the myristoylated peptide nor pertussis toxin inhibited the proliferation

KAAEIASSDSANVSSRGGKKFLPV [p110β-peptide]
effect on Gβγ-mediated activation of PLC-β in vitro (PLCβ3): no effect | effect on Gβγ-mediated activation of p101–p110γ dimers (p101–p110γ dimer (PI3Kγ)): no effect on Gβγ-mediated activation of p101–p110γ dimers | effect on Gβγ-dependent activation of Akt (need for cell entry) ([2]; listed as unlabeled peptide): no such effect

NGAEKVGSADSKSIAFVSLKARSP [myristoylated scrambled peptide, reference compound]
effect on PI3Kβ-dependent transformation, focus formation [7]: but not the myristoylated scrambled peptide, inhibited | effect on LPA-stimulated increase in Akt phosphorylation at Thr308 [8]: minimal effects | effect on Gβγ-mediated increase in Akt phosphorylation at Thr308 ([2]; 30 min, Western blot): minimal effects | effect on PC3 cell proliferation [3]: unaffected

QEHAQEPERQYMHIGTMVEFAYALVGK
effect on Gβγ-mediated activation of p101–p110γ dimers (p101–p110γ dimer (PI3Kγ)): inhibited

SIGKAFKILGYPDYD
effect on Gβγ-mediated activation of p101–p110γ dimers (p101–p110γ dimer (PI3Kγ)): inhibited

pertussis toxin [reference compound]
effect on wild-type p110β-enhanced migration ([9]; pertussis toxin, fig. S6, B and C): inhibited | effect on wild-type p110β-enhanced transformation ([11]; pertussis toxin, NIH3T3 cells, fig. S6, B and C): inhibited | effect on PC3 cell proliferation [3]: proliferation was inhibited | effect on proliferation of PI3Kβ-transfected NIH3T3 cells [13]: neither the myristoylated peptide nor pertussis toxin inhibited the proliferation
